Screening results: PubChem, several laboratories
Sampled rows, rich in hits. Any-hit rate of the full collection: about 1.4%.
FXIa inh: human FXIa protease inhibitors, primary screen, biochemical, 1536-well; Coagulation factor XI (Homo sapiens), P03951; purified FXIa, Boc-Glu-Ala-Arg-AMC fluorogenic substrate; inhibition, % at 5 µM; actives 0.14% (n = 220,000);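 active = inhibition of at least 40%; inactive = inhibition below 40%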;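 also: fluorescence of freed AMC excited at 355 nm; 0% = enzyme without compound and 100% = no enzyme blank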
Calpain2 inh: inhibitors of pig calpain II, primary screen, biochemical, fluorogenic peptide substrate, 1536-well | purified calpain II, 30 min | inhibition, % at 16 µM | actives 0.37% (n = 220,000) | AID 1236, 2008;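 active = inhibition above about 50%, limit read from the data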
Furin inhibitor: human furin inhibitors, primary screen, biochemical, fluorescence intensity. purified furin, fluorogenic substrate cleavage. inhibition, % at 20 µM or 30 µM. actives 0.061% (n = 220,000). AID 463115, 2010; in the data active = inhibition above about 25%
thrombin 1536: human alpha-thrombin inhibitors, primary screen, counter-screen for coagulation protease inhibitor project, biochemical, 1536-well, fluorogenic AMC substrate. Prothrombin (Homo sapiens), P00734. Boc-VPR-AMC fluorogenic substrate cleavage. inhibition, % at 5 µM. actives 0.26% (n = 220,000);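 active = inhibition at or above 40%; inactive = inhibition below 40%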;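 also: 0% = enzyme with no compound and 100% = wells without enzyme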
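Material: Human alpha-thrombin protein | Buffer or medium: pH 7.5 Tris-saline with Tween 20 | Reagent: Boc-VPR-AMC substrate, 15 µM final | Schedule: Reaction at ambient temperature | Detection: AMC fluorescence at 355 nm excitation and 460 nm emission | Evaluation: Percent inhibition scaled between no-compound controls and no-enzyme blanks | Controls: no-compound enzyme wells and no-enzyme blanks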
KLK5 inh: human KLK5 protease inhibitors, primary screen, biochemical, 1536-well; Kallikrein-5 (Homo sapiens), Q9Y337; recombinant hK5, fluorogenic AMC substrate cleavage; inhibition, % at 5 µM; actives 0.59% (n = 210,000);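 active = inhibition of 40% or more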;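 also: 0% = enzyme controls without compound and 100% = no-enzyme blanks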
FXIIa inh: human FXIIa protease inhibitors, primary screen, biochemical, 1536-well; Coagulation factor XII (Homo sapiens), P00748; purified FXIIa, Boc-QGR-AMC fluorogenic substrate, 2 h; inhibition, % at 5 µM; actives 0.3% (n = 220,000); AID 800, 2007; in the data active = inhibition above about 40%;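 also: 0% = enzyme with no compound and 100% = blank without enzyme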
Starred values were filed as active, the others as inactive.

SMILES	FXIa inh	Calpain2 inh	Furin inhibitor	thrombin 1536	KLK5 inh	FXIIa inh
N#Cc1c(C(F)(F)F)cc(-c2cccs2)nc1SCc1ccc(Cl)nc1	-4	-152	-10	3	-3	7
O=C(Nc1ccc(F)cc1F)c1ccc(-n2cccn2)nc1	-4	-13	-16	-2	0	4
O=S(=O)(Nc1nccs1)c1cc(Cl)ccc1Cl	-6	-49	-27	-4	23	-10
CC(C)c1ccc(NC(=O)C2CCN(S(C)(=O)=O)CC2)cc1	3	1	-17	-3	6	15
COc1ccc(NC(=O)c2cccc(S(=O)(=O)Nc3ccc(Br)cc3)c2)cn1	22	25	4	28	40*	16
